In brackets after ≈: the same amount, converted by molar mass. Several values for one entry are separate records, joined by “and”; a condition that tells them apart may be missing. Equal values may be shown once. Read-outs that look alike come from different tables or passages of the source.
What was measured:
HCV [1] = conditions: monotherapy, doses of 200 and 500 mg/day; cited from earlier work
HCV [2] = assay: PK/VK model fitted to HCV RNA kinetics during danoprevir monotherapy; assay type: in vivo, Hepatitis C virus; conditions: for minimal effectiveness: at Cmin
HCV genotype 1 [3] = conditions: cited from earlier work
HCV genotype 1 [4] = assay type: in vivo, Hepatitis C virus; conditions: 14 days
How it was run: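 Reanalysed phase 1 data. Chronically infected patients were randomised 8:2 to oral test compound or placebo for 14 days, and placebo recipients were excluded. HCV RNA was measured in blood drawn at 0, 2, 4, 6, 8, 12, 16, 24, 26, 28, 30, 48 and 52 h, on days 6 and 8 pre- and post-dose, and on day 13.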

HCV [5] = assay: Varying effectiveness; assay type: in vivo, Hepatitis C virus; conditions: VE model
How it was run: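 Standard viral kinetic model with constant target cells, fitted to log10 viral load only, without PK data. Effectiveness = Dose/(ED50+Dose)·(1−e^(−kt)), where Dose is the total daily amount. Population mixed-effects fit by maximum likelihood. Per-patient effectiveness was averaged over days 0–2 and 0–14, then over each cohort. First-phase decline = −log10(1−ε).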

HCV [6] = conditions: 200 mg tid, multiscale model; cited from earlier work
[7] = Two-compartment population PK model fitted to danoprevir plasma concentrations; assay type: in vivo, patients
HCV [8] = conditions: in combination with mericitabine, 14 days, no viral breakthrough; cited from earlier work
[9] = PK/VK model, Cohort 1: 100 mg bid, TN
[10] = PK/VK model, Cohort 2: 100 mg tid, TN
[11] = PK/VK model, Cohort 3: 200 mg bid, TN
[12] = PK/VK model, Cohort 4: 200 mg tid, TN
[13] = PK/VK model, Cohort 5: 300 mg bid, non-responder
[14] = after first intake, 100 mg bid dose
[15] = Cohort 5: 300 mg bid, non-responder

## COc1ccc2c(O[C@@H]3C[C@H]4C(=O)N[C@]5(C(=O)O)C[C@H]5/C=C\CCCCC[C@H](NC(=O)OC5CCCC5)C(=O)N4C3)cc(-c3csc(NC(C)C)n3)nc2c1 [ciluprevir]
HCV [1]
  δ (second phase decline): 0.22 to 0.36 day⁻¹

## CC(C)(C)OC(=O)N[C@H]1CCCCC/C=C\[C@@H]2C[C@@]2(C(=O)NS(=O)(=O)C2CC2)NC(=O)[C@@H]2C[C@@H](OC(=O)N3Cc4cccc(F)c4C3)CN2C1=O [danoprevir]
HCV [2]; 200 mg tid
  final effectiveness in blocking viral production: 99.4%
HCV [2]; [9]
  Average effectiveness over the first 2 days of dosing ε2: 0.946
  Average effectiveness over the full 14-day dosing period ε14: 0.95 and 0.953
  Predicted first-phase log decline, i.e. −log10(1−ε2): 1.27 log10
HCV [2]; [10]
  Average effectiveness over the first 2 days of dosing ε2: 0.981
  Average effectiveness over the full 14-day dosing period ε14: 0.990
  Predicted first-phase log decline, i.e. −log10(1−ε2): 1.72 log10
HCV [2]; [11]
  Average effectiveness over the first 2 days of dosing ε2: 0.966
  Average effectiveness over the full 14-day dosing period ε14: 0.974
  Predicted first-phase log decline, i.e. −log10(1−ε2): 1.47 log10
HCV [2]; [12]
  Average effectiveness over the first 2 days of dosing ε2: 0.985
  Average effectiveness over the full 14-day dosing period ε14: 0.994
  Predicted first-phase log decline, i.e. −log10(1−ε2): 1.83 log10
HCV [2]; [13]
  Average effectiveness over the first 2 days of dosing ε2: 0.974
  Average effectiveness over the full 14-day dosing period ε14: 0.982
  Predicted first-phase log decline, i.e. −log10(1−ε2): 1.58 log10
HCV [2]; PK/VK model, cohort 1 (lowest dose)
  minimal effectiveness: 0.706
HCV [2]; PK/VK model, cohort 4 (highest dose)
  minimal effectiveness: 0.877
HCV [2]; PK/VK model, in vivo, h=1, population estimate±standard error
  EC50 (plasma concentration at which effectiveness is 0.5 times its maximum): 0.0082 ± 0.0024 ng/mL (≈ 0.0112 nM)
HCV [2]; PK/VK model, population estimate±standard error, all cohorts
  δ (loss rate of infected cells, slope of second phase decline): 0.18 day⁻¹ and 0.18 ± 0.024 day⁻¹
HCV [2]; [14]
  time to reach 95% of final effectiveness: ≤ 30 min
  time to reach 99% of final effectiveness: ≤ 36 min
HCV [2]; all cohorts
  patients showing a rapid second phase (δ > 0.3 d^−1): 30%
HCV [2]; model prediction, all doses
  time to reach 99% of the final effectiveness: less than 1 hr
HCV genotype 1 [3]; genotype 1, with IFN and ribavirin, boosted with ritonavir
  cure rates: up to 93%
HCV genotype 1 [3]; patients infected with genotype 1, in combination with IFN and ribavirin
  cure rates: up to 85%
HCV genotype 1 [4]; Cohort 1: 100 mg bid, treatment-naïve
  Total viral decline (median): 2.0 Log10 IU/mL
HCV genotype 1 [4]; Cohort 2: 100 mg tid, TN
  Total viral decline (median): 2.7 Log10 IU/mL
HCV genotype 1 [4]; Cohort 4: 200 mg tid, TN
  Total viral decline (median): 3.9 Log10 IU/mL
HCV genotype 1 [4]; [15]
  Total viral decline (median): 2.7 Log10 IU/mL
HCV [5]; Cohort 1: 100 mg bid, TN
  Average effectiveness over the first 2 days of dosing ε2: 0.973
  Average effectiveness over the full 14-day dosing period ε14: 0.976
  Predicted first-phase log decline, i.e. −log10(1−ε2): 1.57 log10
HCV [5]; Cohort 2: 100 mg tid, TN
  Average effectiveness over the first 2 days of dosing ε2: 0.982
  Average effectiveness over the full 14-day dosing period ε14: 0.984
  Predicted first-phase log decline, i.e. −log10(1−ε2): 1.74 log10
HCV [5]; Cohort 3: 200 mg bid, TN
  Average effectiveness over the first 2 days of dosing ε2: 0.985
  Average effectiveness over the full 14-day dosing period ε14: 0.988
  Predicted first-phase log decline, i.e. −log10(1−ε2): 1.82 log10
HCV [5]; Cohort 4: 200 mg tid, TN
  Average effectiveness over the first 2 days of dosing ε2: 0.990
  Average effectiveness over the full 14-day dosing period ε14: 0.992
  Predicted first-phase log decline, i.e. −log10(1−ε2): 2.00 log10
HCV [5]; [15]
  Average effectiveness over the first 2 days of dosing ε2: 0.990
  Average effectiveness over the full 14-day dosing period ε14: 0.992
  Predicted first-phase log decline, i.e. −log10(1−ε2): 2.00 log10
HCV [5]; estimate±standard error
  ED50 (daily dose leading to 50% of the maximal effectiveness): 4.85 ± 1.4 mg/day
  k (rate constant for effectiveness increase): 29.1 ± 13.0 day⁻¹ and 29.1 ± 13 day⁻¹
  δ (loss rate of infected cells): 0.184 ± 0.03 day⁻¹
HCV [5]; highest dose given to treatment-naïve patients (cohort 4)
  final population effectiveness: 0.992
HCV [5]; lowest dose (cohort 1)
  final population effectiveness: 0.976
HCV [6]
  effectiveness in blocking intracellular replication: 99.2%
  enhancement of viral RNA degradation: about 5 fold
  mean effectiveness on viral secretion: 56%
[7]; human, plasma, oral
  Cmax: 2.67 to 589 ng/mL
  Vd/F: 2100 ± 360 L
  k el: 0.000283 s⁻¹
[7]; population estimate±standard error, all cohorts
  k21 (backward rate constant between compartments): 0.81 h⁻¹ and 0.81 ± 0.17 h⁻¹
[7]; population estimate±standard error, all cohorts, oral
  Tlag (post-dose lag-time): 0.50 h and 0.50 ± 0.057 h
[7]; population estimate±standard error, all cohorts, zero-order absorption
  Tk0 (time over which danoprevir is absorbed): 0.58 h and 0.58 ± 0.13 h
HCV [8]
  viral RNA decline: 5 logs
